Measurements from different studies.
Compare with care: the assays were run in different laboratories.
Target: Serine/threonine-protein kinase Sgk3 (SGK3, Homo sapiens, UniProt Q96BR1)
One construct used (Q96BR1 1-496): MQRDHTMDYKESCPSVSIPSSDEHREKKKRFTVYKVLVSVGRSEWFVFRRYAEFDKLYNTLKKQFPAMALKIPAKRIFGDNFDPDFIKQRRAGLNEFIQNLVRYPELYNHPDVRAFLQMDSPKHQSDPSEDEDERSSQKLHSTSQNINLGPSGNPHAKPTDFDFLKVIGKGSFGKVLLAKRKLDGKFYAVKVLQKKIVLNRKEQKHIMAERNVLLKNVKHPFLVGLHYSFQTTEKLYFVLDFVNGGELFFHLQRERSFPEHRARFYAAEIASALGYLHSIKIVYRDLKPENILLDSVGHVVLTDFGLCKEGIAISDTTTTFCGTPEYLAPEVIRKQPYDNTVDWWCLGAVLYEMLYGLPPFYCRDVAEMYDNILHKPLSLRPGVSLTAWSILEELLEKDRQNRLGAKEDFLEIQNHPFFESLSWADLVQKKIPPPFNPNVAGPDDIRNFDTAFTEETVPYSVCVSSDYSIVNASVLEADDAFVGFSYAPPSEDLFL

CCN1CCN(Cc2ccc(C(=O)Nc3ccc(C)c(Oc4ccc5c(c4)CC(=O)N5)c3)cc2C(F)(F)F)CC1  remaining binding (binding, competition with immobilised ligand; 1 µM): 100%
C=CC(=O)N1CCC(C(=O)NCC(=O)N2CCN(c3nc(-c4cnc(N)nc4C(F)F)nc(N4CCOCC4)n3)CC2)CC1  remaining binding (binding, competition with immobilised ligand; 1 µM): 100%
CN(CCCC(F)(F)F)c1nccc(-c2cnn3ncccc23)n1  remaining binding (binding; 1 µM): 97%
CS(=O)(=O)c1cc(C2(NC(=O)c3cncc4c3cnn4-c3ccc(F)cc3)CC2)ccn1  remaining binding (cell-free assay, competition with immobilised ligand; 1 µM): 100%
COc1cnc(Nc2cccc(S(N)(=O)=O)c2)nc1N1CCN(c2ccccc2)CC1  remaining binding (binding, competition with immobilised ligand; 1 µM): 72%
c1cncc(-c2cccc(Nc3nccc(NC4CCCCC4)n3)c2)c1  remaining binding (binding, competition with immobilised ligand; 10 µM): 58%
C[C@H](c1cccc(C#N)c1)n1cc(Cl)cc(C(N)=O)c1=N  remaining binding (cell-free assay, competition with immobilised ligand; 1 µM): 80%
C[C@@H]1CCN(c2nccc(-c3cnn4ncccc34)n2)C1  remaining binding (binding; 1 µM): 87%
COc1cnc(Nc2cccc(S(N)(=O)=O)c2)nc1N1CCN(c2ccccc2)C(=O)C1  remaining binding (binding, competition with immobilised ligand; 1 µM): 100%
C[C@@]1(Cc2ccc(C#N)cc2)C(=O)N(c2cc(Cl)cc(Cl)c2)c2ncc(C(=O)NC3(c4nc(C5CCC5)no4)CC3)n21  remaining binding (cell-free assay, competition with immobilised ligand; 1 µM): 100%
O=C(Nc1c[nH]nc1C(=O)NC1CCNCC1)c1cc(F)cc(F)c1  remaining binding (binding, competition with immobilised ligand; 1 µM): 100%
N[C@H]1CCN(c2nccc(-c3cnn4ncccc34)n2)C1  remaining binding (binding; 1 µM): 100%
COCCOc1nc(-c2ccc(Cl)nc2)nc2c1CN(C(=O)c1ncn3ccccc13)CC2  remaining binding (cell-free assay, competition with immobilised ligand; 0.1 µM): 100%
O=C(c1ccc(Nc2nccc(-c3cc4ccccc4s3)n2)cc1)N1CCC(N2CCCC2)CC1  remaining binding (binding, competition with immobilised ligand; 1 µM): 19%
Cc1noc([C@H]2C[C@@H](c3ccc(C(F)(F)F)cc3)CN(C(=O)N3CCS(=O)(=O)C3)C2)n1  remaining binding (cell-free assay, competition with immobilised ligand; 1 µM): 100%
c1cnn2ncc(-c3ccnc(N4CCC45COC5)n3)c2c1  remaining binding (binding; 1 µM): 71%
O=C(NCCCN1CCOCC1)c1ccc(Nc2ncc(Cl)c(-c3ccc(Cl)s3)n2)cc1  remaining binding (binding, competition with immobilised ligand; 1 µM): 45%
CN(c1nccc(-c2cnn3ncccc23)n1)C1CC1  remaining binding (binding; 1 µM): 99%
COc1cccc(CNC(=O)c2nc3scc(COCc4ccc(C(=O)O)cc4)c3c(=O)[nH]2)c1  remaining binding (cell-free assay, competition with immobilised ligand; 1 µM): 69.2%
O=C(NCCCN1CCOCC1)c1ccc(Nc2nccc(-c3cc4ccccc4s3)n2)cc1  remaining binding (binding, competition with immobilised ligand; 1 µM): 29%
CC1CCCN1c1nccc(-c2cnn3ncccc23)n1 (stereo not drawn)  remaining binding (binding; 1 µM): 86%
